# Screening results from PubChem BioAssay.
# TAAR1 ag = human TAAR1 agonism. Q96RJ0. CHO RD-HGA16 TAAR1, Fluo-8 calcium fluorescence; vehicle wells 0%, saturating PEA agonist 100%. activation, % at 3 µM. 0.99% of 360,000 active. AID 624467;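 active = activation above the mean activation of all test compounds in the run plus 3 SD, cut at about 38% in these data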
# Target sequence (Q96RJ0 whole entry, looked up): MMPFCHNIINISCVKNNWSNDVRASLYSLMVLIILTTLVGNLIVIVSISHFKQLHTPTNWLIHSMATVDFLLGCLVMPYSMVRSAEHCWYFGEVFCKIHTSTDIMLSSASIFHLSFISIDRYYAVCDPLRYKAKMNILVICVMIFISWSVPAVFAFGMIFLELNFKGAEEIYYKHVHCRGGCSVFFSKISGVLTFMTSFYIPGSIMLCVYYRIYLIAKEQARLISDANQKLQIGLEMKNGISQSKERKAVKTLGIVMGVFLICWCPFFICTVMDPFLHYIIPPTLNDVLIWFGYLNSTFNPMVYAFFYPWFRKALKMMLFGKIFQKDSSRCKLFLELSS
#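 System: CHO-derived RD-HGA16 cells with stable Gα16 and human TAAR1 / Times: 17-24 h plating, Fluo-8 75 min 37 °C, 30 min RT / Technique: calcium-sensitive Fluo-8 signal, excitation 470-495, emission 515-575 nm / Measure: % activation relative to PEA EC100 response / Benchmarks: DMSO and PEA EC100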
# VLA-4 inh = inhibition in a human VLA-4 binding assay | 0.2% of 330,000 active | AID 2557 | inhibition, % (about 7 µM as worked out from the volumes in the protocol) | VLA-4 expressing cells, ligand binding flow cytometry; in the data active = inhibition above about 50%
# Rce1 inhib = yeast Ras-converting enzyme inhibition; Q03530; yeast membranes, quenched prenylated peptide cleavage fluorescence; calls only; 0.27% of 290,000 active; AID 2563;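 active = fall in fluorescence gain of 50% or more versus controls, with final raw signal at or below 3038400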;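 also: plate controls were neutral control wells for no effect and wells lacking membranes for full effect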
# Target sequence (Q03530 whole entry, looked up): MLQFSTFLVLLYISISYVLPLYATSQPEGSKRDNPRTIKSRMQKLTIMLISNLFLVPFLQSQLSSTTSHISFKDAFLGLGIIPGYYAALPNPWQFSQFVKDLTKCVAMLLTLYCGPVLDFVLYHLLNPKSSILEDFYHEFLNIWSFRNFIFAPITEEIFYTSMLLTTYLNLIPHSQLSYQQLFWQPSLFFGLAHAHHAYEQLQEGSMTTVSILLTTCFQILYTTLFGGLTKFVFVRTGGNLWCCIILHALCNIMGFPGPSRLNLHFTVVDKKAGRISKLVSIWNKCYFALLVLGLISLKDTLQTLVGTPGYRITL
# Platelet DG rel = modulates dense granule release in human platelets; inhibition, %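 (compounds screened at 7.5 µM in platelet-rich plasma)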; 0.22% of 300,000 active; human platelet-rich plasma, SFLLRN dense granule ATP release, luminescence;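 active = mean replicate score, as percent of positive control, at or above 50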
# TAAR1 antagonist = antagonists of human TAAR1. 1.5% of 360,000 active. CHO RD-HGA16 TAAR1, Fluo-8 calcium fluorescence, antagonist. Q96RJ0. inhibition, % at 3 µM;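 active = inhibition above a per-plate cutoff, the mean inhibition of test compounds on that plate plus 3 SD, cut at about 49% in these data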;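 also: 0% = DMSO plus EC80 beta-PEA response and 100% = DMSO alone without agonist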
#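 Assay system: RD-HGA16 CHO cells with stable hTAAR1 and Gα16 / Reagent: EC80 β-phenethylamine stimulus / Doses: 3 µM, single point / Timing: dye loading 75 min at 37 °C, then 30 min room temperature / Measured by: Fluo-8 intracellular calcium dye fluorescence, real-time kinetic reads / Controls: vehicle wells and EC80 agonist wells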
# nonsel antag count = nonselective antagonist in TAAR1 antagonist counter-screen | counterscreen cell line, calcium fluorescence, antagonist mode | inhibition, % at 3 µM | 77% of 2,400 active | AID 651780 | shares compounds with TAAR1 antagonist; in the data active = inhibition above about 22%;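 also: CHO-Ga16 host cells stimulated with ATP at an EC80 level; 0% = agonist EC80 plus vehicle and 100% = vehicle without agonist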
# TAAR1 ant conf = confirmation of human TAAR1 antagonists; shares compounds with TAAR1 antagonist; inhibition, % at 3 µM; AID 651785; 40% of 2,400 active; TAAR1-expressing cells, fluorescence antagonist read-out; in the data active = inhibition above about 49%;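 also: CHO-Ga16 host cells challenged with agonist PEA near its EC80; 0% = agonist at EC80 plus vehicle and 100% = vehicle with no agonist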
# Ga16 nonsel ag = counter-screen for TAAR1 antagonists: nonselective Ga16 agonists; shares compounds with TAAR1 antagonist; AID 651953; 18% of 2,400 active; activation, % at 3 µM; Ga16-expressing cells, calcium fluorescence, agonist counterscreen; in the data active = activation above about 12%;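 also: 0% = vehicle wells and 100% = saturating stimulus response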
# TAAR1 ag counter = activates human TAAR1 in antagonist counter-screen | shares compounds with TAAR1 antagonist | hTAAR1 cell line, fluorescence activation, agonist mode | activation, % at 3 µM | 2% of 2,400 active | AID 651955; in the data active = activation above about 37%;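 also: CHO cells stably expressing TAAR1 with calcium dye readout; 0% = DMSO vehicle and 100% = full agonist response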
# * = called active by the depositor; i = inactive; . = not tested or not shown; + = active, no number. Sampled rows, rich in hits. Any-hit rate of the full collection: about 2.6%.
SMILES,TAAR1 ag,VLA-4 inh,Rce1 inhib,Platelet DG rel,TAAR1 antagonist,nonsel antag count,TAAR1 ant conf,Ga16 nonsel ag,TAAR1 ag counter
COc1ccccc1CNC(=O)C(Cc1c[nH]c2ccccc12)NC(=O)OCc1ccccc1 (stereo not drawn),14.0,-15.5,i,-10.9,62.7*,19.5,45.5,5.9,5.9
N#CC1=C(N)NC(SCC(=O)c2ccccc2)=C(C#N)C12CCCC2,12.3,-16.9,i,-5.9,55.8*,33.5*,44.8,13.0*,11.6
COc1ccc(C2C(C(=O)N3CCN(c4ccccn4)CC3)CCC(=O)N2c2ccc(OC)cc2)cc1 (stereo not drawn),2.2,3.9,i,1.4,-7.2,.,.,.,.
COc1cc(OC)c2c(N)c(C#N)c(C(F)(F)C(F)(F)F)nc2c1,3.1,-15.4,i,4.4,-13.9,.,.,.,.
COc1cc(/C=C2\COC/C(=C\c3ccc(O)c(OC)c3)C2=O)ccc1O,12.3,3.7,i,-16.2,45.5,.,.,.,.
Cc1n[nH]c(C)c1S(=O)(=O)N(CC(=O)NC1CCCC1)c1ccc(C(C)C)cc1,8.8,11.1,i,7.0,61.3*,22.5*,38.1,7.8,10.8
CCOC(=O)c1ccc(NC(=S)N2CCCC(C(=O)OCC)C2)cc1 (stereo not drawn),35.6,-0.2,i,0.2,37.3,.,.,.,.
O=C(O)C1C2C=CC(C2)C1C(=O)NCc1cccc(Cl)c1 (stereo not drawn),23.7,9.6,i,2.4,-6.3,.,.,.,.
O=C(NC[C@@H]1CCCO1)c1cccc2c1C(=O)c1ccc(Cl)cc1S2(=O)=O,7.1,8.8,.,.,25.6,.,.,.,.
COc1ccc(CNC(=O)C(c2ccco2)N(C(=O)c2ccccn2)c2ccccc2)cc1 (stereo not drawn),10.0,9.5,i,2.0,64.0*,22.2*,34.4,6.0,3.7
COc1ccc(-c2ccc(SCC(=O)Nc3cccc(C(C)=O)c3)nn2)cc1OC,9.6,-3.6,i,2.3,52.7*,24.1*,26.9,5.7,1.6
OCc1cn(-c2ccccc2)nc1-c1ccc(-c2nn(-c3ccccc3)cc2CO)cc1,20.6,1.8,i,16.4,54.5*,41.3*,60.9*,11.9*,12.3
O=C(c1ccccc1)N1CCN(c2ncnc3c2cnn3-c2ccccc2)CC1,11.1,4.9,i,7.7,19.6,.,.,.,.
C[C@H](CO)N1C[C@H](C)[C@@H](CN(C)C(=O)Nc2ccc(C(F)(F)F)cc2)Oc2c(NC(=O)Nc3ccc4c(c3)OCO4)cccc2C1=O,7.8,3.4,.,.,32.6,.,.,.,.
CCc1nc2c(OCC3COc4ccccc4O3)cccn2c1N(C)C(=O)c1ccccc1F (stereo not drawn),2.5,.,.,.,4.3,.,.,.,.
CC(=O)Nc1sc(N/N=C/c2ccc(C)cc2)nc1-c1ccc(C)cc1,1.9,10.7,i,-4.6,53.2*,4.1,10.7,4.0,9.7
CCCc1c(Cc2cccc(F)c2)ncn1Cc1cccc(-c2ccccc2)c1,3.3,.,.,.,-1.5,.,.,.,.
O=C1Nc2ccc(Br)cc2C1=C1CCCCC1,12.7,12.3,i,8.0,75.8*,17.5,36.2,6.3,7.4
COc1ccc(NC(=O)C2CCCO2)cc1 (stereo not drawn),4.6,-9.4,i,-1.3,9.6,.,.,.,.
CCCC1NC(=O)c2cccnc2-n2c1nc1cc(F)c(F)cc1c2=O (stereo not drawn),0.9,.,.,.,-10.6,.,.,.,.
Cc1nn(-c2ccccc2)c(Cl)c1C(=O)N1CCN(c2ncnc3c2cnn3-c2ccccc2)CC1,21.2,16.1,i,-11.8,78.5*,52.1*,63.1*,13.0*,11.1
CCOC(=O)C1=CN(Cc2cccc(-c3cccnc3)c2)S(=O)(=O)N(C)C1C (stereo not drawn),3.5,.,.,.,49.4*,21.5*,24.7,4.4,-0.2
CCN=C(NCC)SC1CC(=O)N(c2ccc(F)cc2)C1=O (stereo not drawn),14.3,-8.1,i,2.8,89.7*,28.1*,56.9*,9.4,13.9
C#Cc1cccc(NC(=O)c2ccc3c(c2)C(=O)N(Cc2cccnc2)C3=O)c1,15.0,9.7,i,4.1,84.8*,42.4*,61.5*,13.9*,14.3
Nc1nc(-c2cc(O)ccc2[N+](=O)[O-])cc(-c2ccccc2)c1[N+](=O)[O-],14.2,-11.0,i,1.4,48.9*,24.0*,39.9,5.6,3.1
SMILES,TAAR1 ag,VLA-4 inh,Rce1 inhib,Platelet DG rel,TAAR1 antagonist,nonsel antag count,TAAR1 ant conf,Ga16 nonsel ag,TAAR1 ag counter
COc1ccc(CC(=O)Nc2cccc(-c3csc(C)n3)c2)cc1,2.2,2.1,i,2.7,8.0,.,.,.,.
CCCc1cc(=O)[nH]c(SCC(=O)N2c3ccccc3CC2C)n1 (stereo not drawn),-0.5,9.7,.,.,-12.8,.,.,.,.
O=C(Nc1ccc(N2CCN(C(=O)c3ccccc3)CC2)c(Cl)c1)c1ccc(Br)o1,16.7,-51.4,i,6.4,68.5*,35.1*,46.9,8.4,5.2
CCC(=O)N1CCN(c2ccc(NC(=O)COc3ccc(C)cc3C)cc2)CC1,12.2,-2.9,.,3.7,7.5,.,.,.,.
Cc1ccc(C)c2[nH]c(=O)c(CCNC(=O)c3cc4ccccc4o3)cc12,6.5,13.6,i,-8.4,48.8*,24.1*,25.4,7.2,3.4
Oc1ccccc1C=NCCN=Cc1ccccc1O,3.1,13.4,i,1.3,-18.4,.,.,.,.
CC(=O)C[C@@H]1OC2CCCCC2N1S(=O)(=O)c1ccc(C)cc1 (stereo partly drawn),1.4,.,.,.,-21.1,.,.,.,.
CCOc1ccc(S(=O)(=O)Nc2cccc(C(=O)N3CCN(c4ccccn4)CC3)c2)cc1,11.5,.,.,.,52.5*,31.4*,49.1*,15.6*,15.2
Nc1ccc(C(=O)Nc2ccc(Nc3ccncc3)cc2)c([N+](=O)[O-])c1,0.4,.,.,.,1.6,.,.,.,.
O=C(N[C@@H](Cc1cccnc1)C(=O)N1CCC[C@H]1C(=O)NC1CCCC1)C1CC1,3.2,.,.,.,3.2,.,.,.,.
COCCn1c(SCC(=O)Nc2ccccc2OC)nc2c(oc3ccccc32)c1=O,0.0,19.8,i,-2.7,52.2*,20.9,32.7,2.5,-0.2
CNC(=S)N1CCN(CCNC2=CC(=O)CC(C)(C)C2)CC1,0.7,-3.0,i,4.9,12.5,.,.,.,.
C/C(=N\NC(=O)COc1ccccc1[N+](=O)[O-])c1cccc(NC(=O)c2ccncc2)c1,24.4,-0.3,i,-7.2,86.3*,38.1*,58.3*,15.3*,16.4
CCCCCn1c(SCC2CCCO2)nc2cc(C(=O)N3CCC(C(N)=O)CC3)ccc2c1=O (stereo not drawn),19.1,-9.3,.,.,25.4,.,.,.,.
O=C(COc1ccccc1)Nc1cccc(-c2nc3cc4ccccc4cc3[nH]2)c1,14.7,9.0,+,26.2,69.0*,37.6*,58.8*,8.4,3.6
